PREPL inh: human PREPL enzyme inhibition; 0.68% of 320,000 active; recombinant PREPL, fluorescence polarization activity-based probe; inhibition, % at 5.96 µM; in the data active = inhibition above about 43%
T cruzi repl: blocks replication of Trypanosoma cruzi; T. cruzi beta-gal in NIH3T3, luminescence, 90 h; inhibition, % (concentration not given with the values); 1.4% of 300,000 active;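 active = mean inhibition across valid replicates above about 55%, limit read from the data; inconclusive = mean below that limit but half or more replicates reach it; inactive = mean below it, under half of replicates reach it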;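 also: signal also drops with host cell toxicity which is not excluded here; higher percent means less beta-gal luminescence so fewer parasites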
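Assay system: NIH/3T3 fibroblasts plus reporter T. cruzi. Amount: NIH/3T3 cells, 5,000 per well. Buffer or medium: DMEM, 2% fetal bovine serum. Doses: compound pinned at 50 nL/well, DMSO. Schedule: ≥90 h infection period, 3 h prior cell attachment. Signal: luminescent β-galactosidase signal after 60 min lysis. Read-out: parasite load inhibition, %.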
GRIN3A LBD mod: NR3A (human) ligand-binding domain modulation. NR3A LBD differential scanning fluorimetry, Tm shift; 0% = protein alone, 100% = glycine-bound protein. Tm shift relative to glycine control, % at 25 µM. 2.5% of 340,000 active. AID 1259313;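 active = melting temperature shift of at least 10% of the positive control shift, at one fixed dose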
CHOP inhibitor: inhibitors of CHOP induction in ER stress response; CHO-K1 CHOP-promoter luciferase, tunicamycin-induced, 15-18 h; inhibition, % at 10 µM; 3.8% of 220,000 active; AID 2732;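 active = compounds that reduced the stress-induced luciferase reporter signal by more than about 70% of percent inhibition, limit read from the data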
Beta apoptosis: blocks beta cell apoptosis | INS-1E cytokine-induced death, ATP luminescence, 48 h; percent of positive-control rescue, neutral wells zero | protection from apoptosis, % (no concentration beside the values) | 0.8% of 300,000 active | AID 435005;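 active = Every replicate reaches about 75%, or at least half do and their mean reaches it too, limit read from the data; inconclusive = At least half of replicates reach the limit but their mean does not; inactive = Under half of replicates reach the limit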;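 also: higher means more ATP so stronger rescue from cytokine killing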
CSC inhib: blocks cancer stem cells | cancer stem cell-like cells viability, luminescence | inhibition, % at 7.5 µM | 1.1% of 300,000 active; in the data active = inhibition above about 75%; inconclusive = no clear call, values can overlap the other calls; tested in HMLE shEcad cells
A number is an active result; - = inactive; ? = inconclusive; . = no result given. Rows were chosen to be rich in hits. Some 6.7% of all compounds tested hit in one or more screens of this group.

SMILES	PREPL inh	T cruzi repl	GRIN3A LBD mod	CHOP inhibitor	Beta apoptosis	CSC inhib
CN1CCCN(S(=O)(=O)c2ccc(Cl)c(Cl)c2)CC1	.	-	-	-	.	.
Cc1ccc(N2CCN(S(=O)(=O)c3nnc(NC(=O)c4ccccc4)s3)CC2)cc1	-	-	10	.	-	-
Cc1cc(C(=O)C(C)OC(=O)c2ccc(NC(=O)CC#N)cc2)c(C)n1-c1ccccc1 (configuration not stated)	-	-	-	.	.	-
Cc1cc(C)n2nc(-c3sccc3-n3c(C)ccc3C)cc2n1	-	.	-	76	-	-
CC(C)(C)c1cc(-c2nc(N)nc(N)n2)c(O)c(C(C)(C)C)c1	-	.	-	.	-	126.5
CCOc1ccc(C(=O)OCC(=O)Nc2ccc(SC(F)F)cc2)cc1OCC	-	-	-	-	-	-
CCn1c(-c2ccccc2)c(C(=O)CCl)c2ccccc21	-	61.5	-	104.5	?	-
Cn1cnnc1Sc1nc([N+](=O)[O-])nn1C	-	-	-	-	-	-
CCOC(=O)Cc1csc(NC(=O)Nc2ccc(C)cc2)n1	-	-	14	-	.	.
O=c1cc(-c2ccsc2)oc2cc(-c3ccc4c(c3)OCO4)ccc12	-	.	-	.	-	-
Clc1ccccc1Cn1c(/C=C/c2ccco2)nc2ccccc21	-	-	-	-	-	112
CO[C@H]1CC[C@@]2(C)[C@@H](CC[C@@H]3[C@@H]2CC[C@@]2(C)[C@H]3C[C@H](C(=O)N[C@@H](CCCN=C(N)N)C(=O)NCC(=O)N[C@@H](CC(=O)O)C(N)=O)O[C@]23CCCO3)C1	.	.	-	.	.	.
Cc1nn(CCCC(=O)Nc2sc3c(c2C#N)CCC3)c(C)c1[N+](=O)[O-]	-	-	-	-	-	-
CCC1(C)Cc2ccccc2-c2nc(-c3ccccc3)oc(=O)c21 (configuration not stated)	-	-	-	80	-	-
COc1ccc(/C=C\C(=O)c2c(O)ccc3c(C)cc(=O)oc23)cc1OC	-	.	14	73	-	-
Cc1cc(Br)ccc1NC(=O)CN(C)C(=O)COc1cccc2c1OC(C)(C)C2	-	-	-	.	-	-
CCOC(=O)c1ccc(N2C(=O)CC(N3CCN(Cc4ccccc4)CC3)C2=O)cc1 (configuration not stated)	-	-	-	-	-	-
C#CCn1c(=NC(=O)c2cc(Cl)sc2Cl)sc2cc(S(N)(=O)=O)ccc21	-	-	31	-	-	-
CCC(=O)Oc1ccc(C(=O)Nc2ccc3c(c2)C(=O)N(C2CCCCC2)C3=O)cc1	-	-	-	70.7	-	-
COc1ccc(N(CC(=O)NCCC2=CCCCC2)S(=O)(=O)c2ccc(C)cc2)cc1	-	62	.	-	-	-
CCOc1nc(Nc2ccc(OC)c(Cl)c2)nc(N2CCN(c3ccc(OC)cc3)CC2)n1	-	-	-	74	-	-
CN1CCN(NC(=O)Nc2cccc(F)c2)CC1	-	-	-	.	-	.
COc1ccc(NC(C)C(=O)N/N=C/c2ccc([N+](=O)[O-])s2)cc1 (configuration not stated)	-	65	-	-	-	-
CCc1ccc2c(CN(C)Cc3ccc(OC(F)F)c(OC)c3)cc(=O)oc2c1	-	-	-	.	-	.
C#CCOc1ccc(/C=C2/C(=O)NN(c3ccc(F)cc3)C2=O)cc1OC	-	-	-	.	-	-
SMILES	PREPL inh	T cruzi repl	GRIN3A LBD mod	CHOP inhibitor	Beta apoptosis	CSC inhib
Cc1ccc(NC(=O)CSc2n[nH]c(C)c2[N+](=O)[O-])cc1C	-	-	19	-	-	-
O=C(NC(=S)Nn1cnc2c(cnn2-c2ccccc2)c1=O)c1ccc(Oc2ccccc2)cc1	-	-	-	73	-	-
CCOc1ccc(NC(=O)C(C)Oc2ccc(C#N)cc2)cc1S(=O)(=O)N1CCCC1 (configuration not stated)	-	.	-	.	-	-
Cc1ccc(C2=NN(C(=O)CN3CCN(C4CCS(=O)(=O)C4)CC3)C(c3ccco3)C2)cc1 (configuration not stated)	-	.	-	.	-	-
O=C(COC(=O)c1ccco1)c1ccc2ccccc2c1	-	-	10	-	-	-
COc1ccc(/C=C2\SC(=S)N(CCC(=O)Nc3ccc(O)cc3)C2=O)cc1	-	-	15	.	.	-
O=S(=O)(c1ccc(NC(=S)NCc2cccnc2)cc1)N1CCCCC1	-	-	-	-	126.2	138.8
O=C(C1=C[C@H](c2ccc3c(c2)OCO3)C[C@H](OCCCCO)O1)N1CCN(Cc2ccccc2)CC1	-	-	-	-	-	-
Clc1ccccc1-c1ncc2ccccn12	-	57	-	-	-	-

Screens as filed in PubChem BioAssay.
